Broadly, the GI50 is the concentration at which growth is held to half of that of the control. Low values mean more potent growth inhibition, high ones less potent growth inhibition. As usually defined, the TGI is the concentration giving total growth inhibition.

The results in this text go back to ChEMBL document CHEMBL1821569, “Synthesis of novel 1,2,5-trisubstituted benzimidazoles as potential antitumor agents” (2011).

The experiment concerns HOP-92. Description: Antitumor activity against human HOP92 cells after 48 hrs by SRB assay. The following applies: HOP-92, 48 h. Type of experiment: functional. Summed up: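 NCI 60-cell-line secondary screen. Cells were exposed continuously to drug for 48 h at five concentration levels (100, 10, 1.0, 0.1 and 0.01). Growth was estimated by sulforhodamine B protein staining. GI50 is the concentration giving a 50% reduction in net protein increase versus untreated control cells over the incubation. TGI (total growth inhibition) and LC50 (50% cell kill) were also derived.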
In general terms: Sulforhodamine B stains cellular protein and so reports cell mass.

Where only a bound is given, the exact number is not on record here.

`COC(=O)c1ccc2c(c1)nc(-c1ccc(Cl)cc1)n2-c1cc(C(C)(C)C)[nH]n1` showed a GI50 of 1.15 µM and a total growth inhibition concentration (TGI) of 8.02 µM. Further, the CC50 (read-out: LC50 (the source's name)) is above 100 µM.
